Values joined by “and” are separate entries in the source; they are usually repeats but may differ in a detail not shown here. Equal values may be shown once.
Columns and labels:
[1] = partition coefficient with the use of 1-octanol / water solvent system; format: physicochemical
Procedure, shortened: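 4 mL of 10 mM aqueous compound was stirred vigorously with 2 mL 1-octanol for 5 min at 25 °C. The aqueous layer was analysed by ³¹P NMR, and signal intensity (peak height × width at half-height) gave concentrations in each phase. P = [octanol]/[water].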

Mus musculus [2] = experiment: Percentage increase in life span when the compound was administered intraperitoneally at dose of 20 mg/Kg in P388 leukemia in CDF1 mice was determined; format: functional; conditions: P388, ip
Procedure, shortened: (§1)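 CD2F1 male mice, 19–22 g, in groups of six, inoculated ip with 10⁶ P388 cells on day 0. Dosed ip once daily for 9 days from day 1, in saline, or for linear polyethers in aqueous 2% Tween 80. Deaths and survivors were recorded to 30 days, some to 60. T/C is mean survival, treated vs tumour-bearing control. %ILS = [(T−C)/C]×100. Average day-5 weight change was taken as toxicity.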

Mus musculus [3] = experiment: Percentage increase in life span when the compound was administered intraperitoneally at dose of 60 mg/Kg in P388 leukemia in CDF1 mice was determined; format: functional; conditions: P388, ip; procedure, shortened: as §1
Mus musculus [4] = experiment: Anticancer activity against P388 leukemia in CD2F1 male mice by 60 mg/kg/day.; format: functional; procedure, shortened: as §1
Mus musculus [5] = experiment: Anticancer activity against P388 leukemia in CD2F1 male mice expressed as Average % weight change on day 5 as a measure of toxicity was reported at a dose of 60 mg/kg/day.; format: functional; procedure, shortened: as §1
Mus musculus [6] = experiment: Compound was evaluated for the anticancer activity against P388 leukemia in CD2F1 male mice at a dose of 60 mg/kg/after 30 days; 0/6; format: functional; procedure, shortened: as §1
Mus musculus [7] = experiment: Compound was evaluated for the anticancer activity against P388 leukemia in CD2F1 male mice at a dose of 20 mg/kg/after 30 days; 0/6; format: functional
Mus musculus [8] = experiment: Anticancer activity against P388 leukemia in CD2F1 male mice expressed as Average % weight change on day 5 as a measure of toxicity was reported at a dose of 20 mg/kg/day.; format: functional; procedure, shortened: as §1

| SMILES | Partition coefficient [1] | ILS at 20 mg/kg (Mus musculus [2]) [%] | ILS at 60 mg/kg (Mus musculus [3]) [%] | T/C (Mus musculus [4]) | Weight change (Mus musculus [5]) [%] | Survivors (Mus musculus [6]) | Survivors (Mus musculus [7]) | Weight change (Mus musculus [8]) [%] |
| --- | --- | --- | --- | --- | --- | --- | --- | --- |
| CCOCCOCCOP(=O)(N1CC1(C)C)N1CC1(C)C (stereo unspecified) | 1.65 | 28 | 88 | 188% and 88% | 5.5 | 0 | 0 | 1.5 |
| CCOCCOCCOP(=O)(N1CC1)N1CC1 | 1.25 | 40 | 131 | 231% and 131% | 4.5 | 0 | 0 | 2.8 |
| CCOCCOCCOP(=S)(N1CC1)N1CC1 | 2.4 | 24 | 77 | 177% and 77% | 1.4 | 0 | 0 | 2.6 |
| CCOCCOCCOP(=S)(N1CC1(C)C)N1CC1(C)C (stereo unspecified) | 2.95 | 19 | 42 |  | 1.4 | 0 | 0 | 1.6 |
| O=P(N1CCOCCOCCOCCOCCOCC1)(N1CC1)N1CC1 | 0.044 | 47 | 88 | 188% and 88% | 0.5 | 0 | 0 | 7.6 |
| S=P(N1CCOCCOCCOCCOCCOCC1)(N1CC1)N1CC1 | 5.6 | 2 | 20 |  | 12.3 | 0 | 0 | 10.6 |
